From ChEMBL document CHEMBL1134338, “cis-Unsaturated analogues of 3,8,13,18,23-pentaazapentacosane (BE-4-4-4-4): synthesis and growth inhibitory effects on human prostate cancer cell lines” (2001)

Columns and labels:
Format in all cases: functional
DU-145 = assay: Inhibition of cell growth was determined in DU145 cell line of human prostate tumor using MTT assay, on day 6 after treatment; details: DU-145, 144 h, read-out: ID50 (the source's name)
In short: (§1)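 Cells in Eagle's MEM with 10% fetal calf serum and nonessential amino acids were seeded at 500 cells/well and incubated overnight at 37 °C in humidified 95% air/5% CO2. Drug dilutions were then added, each concentration in quadruplicate, with buffer-only control columns, for 6 days. MTT (25 µL of 5 mg/mL) was added for 4 h at 37 °C.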

PC-3 = assay: Inhibition of cell growth was determined in PC-3 cell line of human prostate tumor using MTT assay, on day 6 after treatment; details: PC-3, 144 h, read-out: ID50 (the source's name); in short: as §1
LNCaP = assay: Inhibition of cell growth was determined in LNCaP cell line of human prostate tumor using MTT assay, on day 6 after treatment; details: 144 h, read-out: ID50 (the source's name); in short: as §1
DuPro = assay: Inhibition of cell growth was determined in DUPRO cell line of human prostate tumor using MTT assay, on day 6 after treatment; details: 144 h, read-out: ID50 (the source's name); in short: as §1

SMILES | IC50 (DU-145) [nM] | IC50 (PC-3) [nM] | IC50 (LNCaP) [nM] | IC50 (DuPro) [nM]
CCNC/C=C\CNC/C=C\CNC/C=C\CNC/C=C\CNCC | – | 200 | 550 | –
CCNC/C=C\CNC/C=C\CNCCCCNCCCCNCC | – | > 31200 | 150 | –
CCNC/C=C\CNC/C=C\CNCCCCNC/C=C\CNCC | – | – | 320 | > 31200
CCNC/C=C\CNC/C=C\CNC/C=C\CNCCCCNCC | – | > 31200 | 240 | > 31200
CCNCCCCNC/C=C\CNC/C=C\CNCCCCNCC | – | > 31200 | 150 | –
CCNC/C=C\CNCCCCNCCCCNCCCCNCC | – | – | 140 | –

More lines, in order of falling IC50 (LNCaP), values ahead:

IC50 (DU-145) [nM] | IC50 (PC-3) [nM] | IC50 (LNCaP) [nM] | SMILES | IC50 (DuPro) [nM]
340 | > 31200 | 540 | CCNC/C=C\CNCCCCNC/C=C\CNCCCCNCC | > 31200
– | 500 | 300 | CCNC/C=C\CNCCCCNCCCCNC/C=C\CNCC | 250
80 | > 31200 | 90 | CCNCCCCNC/C=C\CNCCCCNCCCCNCC | –
